Columns and labels:
Rattus norvegicus [1] = assay: Effect on vasopressor response caused by angiotensin I (AI) in anesthetized normotensive rat, administered intravenously at dose 0.030 mg/kg; assay type: functional; conditions: dose 0.03 mg/kg; route intravenous
Procedure, shortened: (§1)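 Male Charles River CD rats, 380–500 g, anesthetized with pentobarbital Na 15 mg/kg plus barbital 220 mg/kg ip, held at 37 °C. Femoral artery pressure recorded. AI 0.3 μg/kg and AII 0.1 μg/kg given iv as challenges. Cumulative iv drug in saline, 0.01–0.81 mg/kg, each dose followed by AI/AII challenges at 5-min intervals. ED50 = 50% change from control response, by linear regression.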

Rattus norvegicus [2] = assay: Decrease in systolic blood pressure of Spontaneous Hypertensive Rats (SHR) pretreated with hydrochlorothiazide upon oral administration at 30 mm/kg; assay type: functional, Artery
Procedure, shortened: (§2)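 Male SHR, 13 weeks old, given HCTZ 25 mg/kg po in 0.25% methylcellulose daily for 3 days. Drug given orally in water (5 mL/kg) 1 h after the third dose. Tail-cuff systolic pressure and pulse-count heart rate taken 1.5 h later after 20 min warming at 38 °C. ANOVA with Duncan's test; ED30 by linear regression.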

Rattus norvegicus [3] = organism: Rattus norvegicus; assay: Dose required to reduce systolic blood pressure by 30 mmHg in renal hypertensive rat; assay type: functional; conditions: Artery
Procedure, shortened: (§3)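 Renal hypertensive rats were prepared by clipping the left renal artery (0.22-mm clip) in 4-week-old male CD rats and held 6 weeks. Overnight-fasted rats were dosed orally with aqueous solution (5 mL/kg), water as control. Tail-cuff systolic pressure and heart rate measured 2 h post-dose. ANOVA with Duncan's test; ED30 by linear regression.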

Rattus norvegicus [4] = assay: Activity against the bradykinin Response in anesthetized normotensive rat, administered intravenously at dose 0.090 mg/kg; assay type: functional; conditions: dose 0.09 mg/kg; route intravenous
Procedure, shortened: (§4)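 Anesthetized (pentobarbital/barbital ip) male Charles River CD rats, 380–500 g, kept at 37 °C. Femoral artery blood pressure recorded. Control depressor response to bradykinin 1 μg/kg iv, then cumulative iv drug in 0.9% saline (1 mL/kg), 0.0033–0.27 mg/kg. Bk challenge 5 min after each dose. ED50 = dose giving a 50% change from control, by linear regression; N = 8.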

Rattus norvegicus [5] = assay: Effect on systolic blood pressure was determined in renal hypertensive rat, administered orally at a dose 10 mg/kg; assay type: functional, Artery; conditions: route oral; procedure, shortened: as §3
Rattus norvegicus [6] = assay: Change in heart rate was determined at a dose 10 mg/kg; assay type: functional; procedure, shortened: as §2
Rattus norvegicus [7] = assay: Decrease in systolic blood pressure of Spontaneous Hypertensive Rats (SHR) pretreated with hydrochlorothiazide upon oral administration at 3 mm/kg; assay type: functional, Artery; procedure, shortened: as §2
Rattus norvegicus [8] = assay: Percent change was determined in bradykinin depressor response in anesthetized normotensive rat, administered intravenously at dose 0.090 mg/kg; assay type: functional; conditions: dose 0.09 mg/kg; route intravenous
Procedure, shortened: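 Male Charles River CD rats (380–500 g), pentobarbital Na 15 mg/kg plus barbital 220 mg/kg ip, tracheotomized, femoral artery/vein cannulated, kept at 37 °C. Control bradykinin 1 μg/kg iv depressor response, separate from angiotensin tests; drug iv in 0.9% saline (1 mL/kg, free base) 10 min later, Bk 5 min after each cumulative dose (0.0033–0.27 mg/kg). Maximum fall in arterial pressure versus control response; N = 8.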

Rattus norvegicus [9] = organism: Rattus norvegicus; assay: Dose required to reduce systolic blood pressure by 30 mmHg; assay type: functional; conditions: Artery; procedure, shortened: as §2
Rattus norvegicus [10] = assay: Hypotensive activity was determined in low-sodium treated rat, dose 30 mg/kg administered orally at 2 hr; assay type: functional; conditions: route oral
Procedure, shortened: (§5)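 Male CD rats, 11 weeks old, kept on a sodium-deficient diet for 3 weeks and fasted overnight, were dosed orally with aqueous solutions (5 mL/kg), water as control. Systolic pressure measured by tail cuff at the stated post-dose time. ANOVA with Duncan's test.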

Rattus norvegicus [11] = assay: Effect on vasopressor response caused by angiotensin I (AI) in anesthetized normotensive rat, administered intravenously at dose 0.81 mg/kg; assay type: functional; conditions: route intravenous; procedure, shortened: as §1
Canis familiaris [12] = assay: Effect on pressor response of angiotensin I in anesthetized dog, dose 0.9 mg/kg administered intravenously; assay type: functional, Canis lupus familiaris; conditions: route intravenous
Procedure, shortened: (§6)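 Mongrel dogs, 7.3–15.5 kg, anesthetized with barbital/pentobarbital iv, tracheotomized and vagotomized, n = 4. Cumulative iv doses in saline (0.2 mL/kg) spaced 30 min apart. AI and AII 1 μg/kg iv challenges given after each dose; the second pre-dose set served as control.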

Canis familiaris [13] = assay: Effect on pressor response of angiotensin I in conscious dog at 60-65 min, dose 0.5 mg/kg administered orally; assay type: functional, Canis lupus familiaris; conditions: route oral
Procedure, shortened: (§7)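 Conscious fasted mongrel dogs of both sexes, 6.8–15.3 kg, with femoral cannulas. Drug given orally in 0.25% methylcellulose with 3% glycerin (2 mL/kg), n = 4 per dose. AI 0.3, AII 0.1 and NE 1 μg/kg iv challenges. The second pre-dose set served as control; response measured at 60–65 min post-dose.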

Canis familiaris [14] = assay: Effect on pressor response of angiotensin II in anesthetized dog, dose 0.9 mg/kg administered intravenously; assay type: functional, Canis lupus familiaris; conditions: route intravenous; procedure, shortened: as §6
Rattus norvegicus [15] = assay: Percent decrease in angiotensin I pressor response was measured in rat, administered intravenously at dose 0.27 mg/kg; assay type: functional; conditions: route intravenous
Procedure, shortened: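 Anesthetized (pentobarbital Na 15 mg/kg + barbital 220 mg/kg ip), tracheotomized male Charles River CD rats, 380–500 g, femoral cannulas, heated board at 37 °C. Control pressor responses to angiotensin I 0.3 μg/kg then angiotensin II 0.1 μg/kg iv; drug iv in 0.9% saline (free base), AI and AII repeated at 5-min intervals, cumulative 0.01–0.81 mg/kg. Peak arterial pressure rise versus control.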

Rattus norvegicus [16] = assay: Effect on vasopressor response caused by angiotensin I (AI) in anesthetized normotensive rat, administered intravenously at dose 0.090 mg/kg; assay type: functional; conditions: dose 0.09 mg/kg; route intravenous; procedure, shortened: as §1
Rattus norvegicus [17] = assay: Percent change was determined in bradykinin depressor response in anesthetized normotensive rat, administered intravenously at dose 0.0033 mg/kg; assay type: functional; conditions: route intravenous; procedure, shortened: as §4
Rattus norvegicus [18] = assay: Change in heart rate was determined in renal hypertensive rat, administered orally at a dose 30 mg/kg; assay type: functional; conditions: route oral; procedure, shortened: as §3
Rattus norvegicus [19] = assay: Effect on systolic blood pressure was determined in renal hypertensive rat, administered orally at a dose 100 mg/kg; assay type: functional, Artery; conditions: route oral; procedure, shortened: as §3
Rattus norvegicus [20] = assay: Hypotensive activity was determined in low-sodium treated rat, dose 3 mg/kg administered orally at 2 hr; assay type: functional; conditions: route oral; procedure, shortened: as §5
Rattus norvegicus [21] = assay: Hypotensive activity was determined in low-sodium treated rat, dose 10 mg/kg administered orally at 2 hr; assay type: functional; conditions: route oral; procedure, shortened: as §5
Rattus norvegicus [22] = assay: Change in heart rate was determined in renal hypertensive rat, administered orally at a dose 10 mg/kg; assay type: functional; conditions: route oral; procedure, shortened: as §3
Canis familiaris [23] = assay: Effect on pressor response of angiotensin II in anesthetized dog, dose 0.3 mg/kg administered intravenously; assay type: functional, Canis lupus familiaris; conditions: route intravenous; procedure, shortened: as §6
Rattus norvegicus [24] = assay: Effect on vasopressor response caused by angiotensin I (AI) in anesthetized normotensive rat, administered intravenously at dose 0.27 mg/kg; assay type: functional; conditions: route intravenous; procedure, shortened: as §1
Rattus norvegicus [25] = assay: Effect on vasopressor response caused by angiotensin I (AI) in anesthetized normotensive rat, administered intravenously at dose 0.010 mg/kg; assay type: functional; conditions: dose 0.01 mg/kg; route intravenous; procedure, shortened: as §1
Rattus norvegicus [26] = assay: Effect on systolic blood pressure was determined in renal hypertensive rat, administered orally at a dose 30 mg/kg; assay type: functional, Artery; conditions: route oral; procedure, shortened: as §3
Canis familiaris [27] = assay: Effect on pressor response of angiotensin I in conscious dog at 60-65 min, dose 2 mg/kg administered orally; assay type: functional, Canis lupus familiaris; conditions: route oral; procedure, shortened: as §7

For `CCOC(=O)[C@H](CCc1ccccc1)N[C@@H](C)C(=O)N1C(=O)CC[C@H]1C(=O)O`, which Response (Rattus norvegicus [1]) is on record?
Its Response is 39 mmHg.

What about the Blood pressure (Rattus norvegicus [2]) of the same molecule?
Its Blood pressure is 190 mmHg.

What about the ED30 (Rattus norvegicus [3]) of the same molecule?
Its ED30 is 5.9 mg/kg.

What about the Response (Rattus norvegicus [4]) of the same molecule?
The Response was -61 mmHg.

What about the Activity (Rattus norvegicus [5]) of the same molecule?
The Activity was 204 mmHg.

And the Heart rate (Rattus norvegicus [6])?
Its Heart rate is 369 beats min-1.

What about the Blood pressure (Rattus norvegicus [7]) of the same molecule?
The Blood pressure was 211 mmHg.

And the Change (Rattus norvegicus [8])?
Its Change is 69%.

What about the ED30 (Rattus norvegicus [9]) of the same molecule?
The ED30 was 3.5 mg/kg.

And the Activity (Rattus norvegicus [10])?
The Activity was 135 mmHg.

What about the Response (Rattus norvegicus [11]) of the same molecule?
Its Response is 4 mmHg.

And the Blood pressure (Canis familiaris [12])?
Its Blood pressure is 28 mmHg.

And the Blood pressure (Canis familiaris [13])?
The Blood pressure was 47 mmHg.

What about the Blood pressure (Canis familiaris [14]) of the same molecule?
The Blood pressure was 73 mmHg.

What about the Decrease (Rattus norvegicus [15]) of the same molecule?
The Decrease was 63%.

What about the Response (Rattus norvegicus [16]) of the same molecule?
The Response was 33 mmHg.

And the Change (Rattus norvegicus [17])?
Its Change is 22%.

What about the Heart rate (Rattus norvegicus [18]) of the same molecule?
Its Heart rate is 481 beats min-1.

And the Activity (Rattus norvegicus [19])?
Its Activity is 186 mmHg.

What about the Activity (Rattus norvegicus [20]) of the same molecule?
Its Activity is 154 mmHg.

And the Activity (Rattus norvegicus [21])?
Its Activity is 148 mmHg.

What about the Heart rate (Rattus norvegicus [22]) of the same molecule?
Its Heart rate is 438 beats min-1.

And the Blood pressure (Canis familiaris [23])?
The Blood pressure was 68 mmHg.

And the Response (Rattus norvegicus [24])?
Its Response is 18 mmHg.

What about the Response (Rattus norvegicus [25]) of the same molecule?
Its Response is 45 mmHg.

And the Activity (Rattus norvegicus [26])?
The Activity was 204 mmHg.

And the Blood pressure (Canis familiaris [27])?
The Blood pressure was 8 mmHg.

Source: ChEMBL document CHEMBL1122835, “Synthesis and pharmacology of the potent angiotensin-converting enzyme inhibitor N-[1(S)-(ethoxycarbonyl)-3-phenylpropyl]-(S)-alanyl-(S)-pyroglutamic acid” (J Med Chem, 1985)
